Screening data as filed in PubChem BioAssay.
Shown is part of a subset that was picked to be rich in hits.
V-ATPase pHluor – regulators of yeast V-ATPase proton pumping, primary screen, pHLuorin cytosolic pH fluorescence; S. cerevisiae; response, % at 10 µM; 350,000 compounds, 0.37% hits; in the data active = response mostly above about 7.3%, no sharp cut-off; inactive = mostly below about 5.4%; note: actives read high
CHOP inhibitor – inhibitors of CHOP promoter induction, primary screen, cell-based, unfolded protein response, luciferase reporter; 220,000 compounds, 3.8% hits; inhibition, % at 10 µM; AID 2732, 2010; CHO-K1 CHOP-promoter luciferase, tunicamycin-induced, 15-18 h;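 active = compounds that reduced the stress-induced luciferase reporter signal by more than about 70% of percent inhibition, limit read from the data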;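 note: 0% = tunicamycin plus vehicle and 100% = wells without tunicamycin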
Tb MetRS inh – T. brucei MetRS inhibitors, primary screen, biochemical, luminescence; purified T. brucei MetRS, ATP depletion, Kinase-Glo luminescence; inhibition, % at 11.9 µM; 360,000 compounds, 0.4% hits;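 active = inhibition above a per-plate cutoff of the control wells' mean inhibition plus 3 SD, cut at about 5.5% in these data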;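 note: 0% = DMSO wells median and 100% = median of wells with control inhibitor compound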
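Measured by: Kinase-Glo luciferase luminescence reporting remaining unconsumed ATP. Material: purified T. brucei MetRS enzyme. Doses: 11.9 µM compound single dose, 0.9% DMSO. Medium: HEPES buffer containing pyrophosphatase, BSA, spermine, DTT. Times: 15 min preincubation, 2 h reaction, all 25 °C. Reagent: methionine, ATP and bulk E. coli tRNA.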
CHOP UPR activ – activators of apoptotic CHOP UPR arm, primary screen, cell-based, CHO-CHOP luciferase reporter, luminescence, uHTS. UPR activation; percent of tunicamycin response over DMSO baseline. activation, % at 10 µM. 330,000 compounds, 0.34% hits. AID 449763, 2010;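 active = at 10 µM dose, activation of 40% or more, normalized to positive control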;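 note: 100% = tunicamycin at 10 µg/mL and 0% = DMSO alone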
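System: CHO-CHOP luciferase reporter cell line | Buffer or medium: F12 medium containing 10% fetal bovine serum | Doses: One dose, 10 µM in 0.5% DMSO | Times: 6 h compound exposure at 37 °C after overnight seeding | Signal: Luciferase luminescence | Read-out: % activation vs tunicamycin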
UPR XBP1 act – activators of adaptive XBP1 UPR arm, primary screen, cell-based, CHO-XBP1 luciferase reporter, luminescence, uHTS; IRE1-XBP1 UPR activation; percent of tunicamycin response, DMSO as zero; activation, % at 20 µM; 330,000 compounds, 0.33% hits; AID 463104, 2010;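 active = versus positive control, 20 µM dose yields 30% or more activation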;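 note: 100% = tunicamycin at 10 µg/mL and 0% = DMSO only wells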
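assay system = CHO-XBP1 luciferase reporter cells | amount = 1000 cells/well | buffer or medium = F12 plus 10% FBS | compound dosing = single point, 20 µM final compound, 1% DMSO | incubation = 16-18 h cell attachment at 37 °C, then 6 h compound exposure | detection = Steady-Glo luminescence read | controls = tunicamycin 10 µg/mL and vehicle-only wells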
Starred values were filed as active, the others as inactive; . = not tested or not shown.

SMILES	V-ATPase pHluor	CHOP inhibitor	Tb MetRS inh	CHOP UPR activ	UPR XBP1 act
CC(C)NS(=O)(=O)c1ccc(OCC(=O)N2CCc3ccccc3C2)cc1	1.5	74.3*	-0.5	0.5	-4.7
COc1ccc(S(=O)(=O)NC2CC2)cc1-n1cnnn1	4.0	-5.6	-0.4	-0.7	-2.4
COc1ccc2[nH]c(=O)c(-c3noc(-c4ccccc4)n3)cc2c1	2.7	88.4*	-1.8	2.0	9.2
O=C(OCc1nnc(-c2ccc([N+](=O)[O-])cc2)o1)c1ccc(F)c(S(=O)(=O)N2CCOCC2)c1	17.2*	.	-0.4	-2.1	2.1
Cc1ccc(C)c(NS(=O)(=O)c2ccc3c(c2)Cc2cc(S(=O)(=O)Nc4cc(C)ccc4C)ccc2-3)c1	-6.9	83.0*	0.0	.	.
CCC(C(=O)OCC(=O)N1C(C)CCCC1C)c1ccccc1 (stereo not drawn)	284.3*	.	-0.6	-0.8	5.8
CC(=O)Nc1cc(-c2cccc(N)c2)cn2c(-c3ccc(C(C)=O)cc3)cnc12	.	.	0.4	.	.
Oc1ccc(Br)cc1-c1cc(-c2ccco2)[nH]n1	0.1	79.9*	-0.7	0.2	5.1
CC(C)(C)c1ccc(-c2cc(N)n[nH]2)cc1	0.7	90.7*	-1.4	-7.3	-5.0
COc1ccc(C2c3sc(=O)[nH]c3SC3C4CCC(C4)C23)cc1 (stereo not drawn)	4.4	88.4*	0.7	-2.4	-2.3
CCOc1ccc(S(=O)(=O)n2cc(-c3ccccc3)c(N)n2)cc1	1.3	14.0	-0.5	1.3	3.1
Cc1nc(C2CCC3C4CCC5=CC(=O)CC[C@]5(C)C4CC[C@]23C)cs1 (stereo partly drawn)	.	75.9*	.	7.1	4.1
O=C(Nc1cccnc1)Nc1cc(Cl)cc(Cl)c1	-0.6	14.1	3.8	-0.1	0.1
Cc1nn(-c2ccccc2)c2c1C(c1ccccc1)C(C#N)=C(N)O2 (stereo not drawn)	-0.7	12.8	0.6	-3.1	-1.0
COc1ccc(C(=S)N2CCN(c3ccccc3C)CC2)cc1	-4.7	16.3	-0.1	1.0	-2.9
COc1ccc(-c2noc(CCCc3ccccc3)n2)cc1OC	0.8	72.2*	-0.4	3.1	3.5
Nc1ccn([C@@H]2O[C@H](C(=O)NCc3ccc4c(c3)OCO4)[C@@H](O)[C@H]2O)c(=O)n1	.	.	-0.5	.	.
O=c1/c(=C/c2ccc(O)c([N+](=O)[O-])c2)sc2nc3ccccc3n12	5.9	-15.3	0.6	.	.
CCCCSC1(SCCCC)N=C(N)C2(C#N)C(c3ccccc3)NC(C)=C(C)C12C#N (stereo not drawn)	-2.4	75.6*	0.6	-1.8	1.1
O=C(O)c1ccc(N=N/C(=N\Nc2ccc(C(=O)O)cc2)c2ccccc2)cc1	1.6	.	-0.2	3.7	-3.7
O=C(NCc1nc2ccccc2[nH]1)C1=C[C@H](C2CC2)C[C@H](OCCCCO)O1	-2.1	9.7	-0.2	7.0	-0.5
Cc1ccc(C(=O)NC(=S)Nc2ccc(-c3cc4ccccc4oc3=O)cc2)c(C)c1	5.8	94.8*	-1.1	3.3	-7.7
Cc1ccc2oc3c(c(=O)c2c1)C(c1cccc(Br)c1)N(Cc1ccco1)C3=O (stereo not drawn)	-2.1	80.9*	-0.6	.	.
CC(=O)Nc1cccc(C(=O)Nc2cc(C(F)(F)F)ccc2-n2cncn2)c1	1.7	.	0.9	.	.
CCc1nnc(NC(=O)c2ccc(Cl)c(S(=O)(=O)N3CCc4ccccc4C3)c2)s1	3.2	54.6	-0.2	-1.0	-1.6
SMILES	V-ATPase pHluor	CHOP inhibitor	Tb MetRS inh	CHOP UPR activ	UPR XBP1 act
N#CC(C#N)=C1NC(N)=C(C#N)C(c2ccccc2)=C1C#N	3.4	.	-0.2	0.2	3.7
CNC(=O)[C@H]1O[C@@H](n2cnc3c(N)ncnc32)C(O)[C@H]1O (stereo partly drawn)	.	-8.5	.	.	.
CCOC(=O)c1c(NC(=O)CSc2n[nH]c(CNc3ccccc3)n2)sc(C)c1C	1.0	91.3*	-1.6	0.2	-4.1
CC1CCN(S(=O)(=O)c2ccc(NC(=O)Cc3ccccc3)cc2)CC1	-1.6	85.2*	-0.4	-1.2	-0.3
O=C(N/N=C\c1cc(Br)cs1)C1COc2ccccc2O1 (stereo not drawn)	3.0	79.9*	-0.1	1.2	-1.4
O=C(C(c1ccccc1)c1ccccc1)N1CCN(Cc2ccc(Br)cc2)CC1	-1.0	80.6*	-0.1	-1.8	-2.1
CC(C)C[C@H](NC(=O)c1nc[nH]c1C(=O)NC(c1ccccc1)c1ccccc1)C(=O)OC(C)(C)C	-0.5	-38.5	-0.2	15.5	1.9
CCCC(=O)O[C@H]1C[C@@H](C)N(C(=O)c2ccccc2)c2ccc(C)cc21	-2.7	73.9*	-0.3	0.2	-0.9
Cc1cnn(C(=S)NCc2ccc(Cl)cc2)c1	.	73.6*	.	-1.5	1.9
Cc1ccc(SCCc2ccc(C)nc2)cc1	0.1	43.6	-1.2	1.8	2.6
COC(=O)c1ccc(NC(C)=O)cc1O	.	5.3	.	.	.
CC(OC(=O)CN(C)S(=O)(=O)c1ccc(Cl)cc1)C(=O)Nc1cccc(Cl)c1 (stereo not drawn)	.	82.8*	-0.6	0.8	-0.2
O=[N+]([O-])c1cc(CN2CCN(c3cccc(C(F)(F)F)c3)CC2)c2cccnc2c1O	6.0	87.2*	.	1.3	0.9
COc1cc(/C=N/Nc2nc3ccccc3[nH]c2=O)ccc1O	1.9	27.6	-0.6	-1.0	0.9
COc1ccc(S(=O)(=O)N2CCC[C@H]2C(=O)N2CCC[C@H]2C(=O)NCc2ccncc2)cc1C	.	.	-0.3	.	.
Cc1ccccc1S(=O)(=O)N(C)C[C@@H]1OCc2cn(nn2)CCCC(=O)N([C@H](C)CO)C[C@H]1C	2.4	.	-1.1	.	.
C=CCN1C(=O)C(Cc2ccc(C)cc2)S/C1=N/N=C/c1ccco1 (stereo not drawn)	-0.8	76.3*	-1.5	-0.4	8.1
O=C(Oc1cccc2c(O)cccc12)c1ccco1	-1.3	.	-0.9	.	.
O=P(c1ccccc1)(c1ccccc1)N(c1ccccc1)c1ccccc1	1.8	57.0	0.6	1.1	-2.5
c1ccc2c(c1)CCN(c1nc3ccccc3n3cnnc13)C2	-1.7	70.5*	-0.2	0.4	5.9
CCN(CC)CCCN(C(=O)Cn1nnc(-c2ccc(OC)c(OC)c2)n1)C(C(=O)NC(C)(C)C)c1ccc(F)cc1 (stereo not drawn)	2.1	13.8	-0.7	-1.5	-1.6
CCCCCCc1cc2cc(S(=O)(=O)c3ccc(C)cc3)c(=O)oc2cc1O	-3.9	86.0*	-0.2	2.8	-3.9
COc1ccc(OC)c(N=c2oc3c(OC)cccc3cc2C(=O)NCc2ccco2)c1	-1.0	.	-1.4	3.4	0.9
O=C(c1ccc(Cl)cc1)N1CCC(O)(CSc2ccc(Cl)cc2)CC1	6.4	72.3*	-0.9	-3.2	0.4
O=C(c1ccco1)N(Cc1ccc([N+](=O)[O-])cc1)c1ccc(Br)cc1	1.7	70.1*	-0.2	-2.0	-0.4
CCN(CC)S(=O)(=O)c1ccc(OC)c(NC(=O)c2ccc([N+](=O)[O-])cc2)c1	8.3	14.6	-0.5	-0.3	-5.1
